Source: PubChem (several laboratories)
Wee1 stabilizer: blocks degradation of human Wee1 kinase. HeLa Luc-Wee1K328M stability, luciferase luminescence; 100% = proteasome inhibitor MG132 effect. reporter increase, % at 5 µM. 1.2% of 220,000 active. AID 1321;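 active = activation above the mean of all tested compounds plus 3 SD, set per screening run, cut at about 8.8% in these data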;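 also: cells exposed to compound for 20 h before luminescence read; 0% = DMSO alone and 100% = MG132 at 30 µM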
L major viab: inhibitors of Leishmania major promastigote growth; 9% of 200,000 active; Leishmania major promastigotes, resazurin fluorescence viability; inhibition, % at 10 µM;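 also: promastigotes grown with compound for 44 hours at 28 °C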
PKD1 inh: blocks activity of human protein kinase D1; Q15139; PKD1 kinase fluorescence polarization assay; inhibition, % (no concentration beside the values); 0.056% of 200,000 active; AID 797
Rad51 HR inh: Rad51 (human) homologous recombination inhibition; Q06609; hRad51 DNA strand exchange, fluorescence dequenching; inhibition, % at 10 µM; 0.085% of 200,000 active; AID 1385;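 active = inhibition above 40% at the single screening dose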;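 also: 0% = DMSO control wells and 100% = blanks with heterologous ssDNA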
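material = hRad51 filaments on single-stranded DNA | reagent = Donor/quencher-labelled 47-bp dsDNA substrate | compound = 10 µM final, single point | schedule = strand-exchange reaction 15 min at room temperature | measured by = fluorescein emission 520 nm, excitation 485 nm | read-out basis = % inhibition versus plate control and blank means | benchmarks = plate controls and plate blanks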
CHOP inh: CHOP inhibition in unfolded protein response | CHO-K1 CHOP-promoter luciferase, tunicamycin-induced, 15-18 h | inhibition, % at 10 µM | 3.8% of 220,000 active | AID 2732;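 active = compounds that reduced the stress-induced luciferase reporter signal by more than about 70% of percent inhibition, limit read from the data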;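 also: 0% = tunicamycin plus vehicle and 100% = wells without tunicamycin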
Arbovirus anti: blocks arbovirus infection | arbovirus infection cell-based antiviral screen | inhibition, % at 10 µM | 0.37% of 200,000 active | AID 1251; in the data active = inhibition above about 30%
Numbers without * were called inactive; / = no result shown. This is a sample that favours compounds with a hit; in the whole collection about 12% have one here. Rule as the data show it, unless noted: active = inhibition above about 50%; inactive = the rest.

SMILES	Wee1 stabilizer	L major viab	PKD1 inh	Rad51 HR inh	CHOP inh	Arbovirus anti
Nc1cc(-c2ccc(Cl)cc2)nn1S(=O)(=O)c1cccc2nsnc12	-0.9	19.9	-10.4	4.2	80.5*	-10.0
COc1ccc(/C=C/C(=O)NCC(=O)N2CCC(N(C)CCN3CCOCC3)CC2)cc1OC	-0.3	-7.0	-2.5	2.9	-2.1	3.6
COc1ccc(CC(=O)NNC(=S)Nc2ccc(Br)cc2)cc1	0.7	1.7	-9.2	0.6	23.8	4.5
O=C(NNC(=O)C1CC(c2cccnc2)=NO1)Nc1ccccc1F (stereo unspecified)	-1.2	-5.5	-0.9	22.4	11.4	-0.5
Fc1ccc2nc(Nc3nc4c(F)cccc4s3)sc2c1	1.4	1.0	11.7	-5.3	65.7	34.2*
CC(C)CN(CC(C)C)S(=O)(=O)N1CCC(C(=O)NCCc2ccc(Cl)cc2)CC1	-2.0	-4.4	-6.9	0.2	64.7	-7.8
CCN(CC)c1ccc(/C=N/NC(=O)CCC(=O)NCc2ccccc2)c(O)c1	-1.7	97.6*	-3.9	-2.0	57.6	-36.4
CC1(C)COC(/C=C/c2cccc([N+](=O)[O-])c2)=N1	8.6	97.8*	-0.2	6.9	-37.0	20.9
CCOC(=O)Cn1c(=O)oc2cc(S(=O)(=O)N(C)c3cccc(C)c3)ccc21	2.9	/	/	/	-7.5	/
Cc1cc(N/N=C/c2cccc(Cl)c2)nc(NCc2ccccc2)n1	-2.5	77.1*	10.3	6.1	50.2	-40.5
O=C(NC1CC1)C1CCN(C2CCN(C(=O)CC3=CCCCC3)CC2)CC1	-1.4	75.0*	-3.0	0.3	-10.4	0.0
O=C(NCCCN1CCc2ccccc2C1)Nc1ccc(Br)cc1	1.9	95.0*	7.5	-5.6	18.8	-19.3
O=c1[nH]c2c(cnn2-c2ccc(Cl)cc2)c(=O)n1-c1cccc(Cl)c1	-0.5	/	/	-1.4	8.4	/
CCCn1c(CN2CCN(C)CC2)nc2ccccc21	-2.0	-2.9	1.6	-5.2	28.8	2.0
CCOCCCNC(=O)C1CCCN1S(=O)(=O)c1ccc(Cl)cc1 (stereo unspecified)	0.9	93.3*	-4.3	-0.6	15.5	3.1
CCSc1ncc(/C=N/Nc2ccc([N+](=O)[O-])cc2)n1C	9.6*	3.9	-3.5	-34.6	77.8*	-11.4
Cc1cc(SC(C)C(=O)NCC(=O)Nc2ccc(F)c(F)c2F)nc2ccccc12 (stereo unspecified)	0.4	-4.4	0.3	2.0	17.7	-6.9
Cc1nnc(-c2ccccc2)nc1N1CCOCC1	-0.1	-4.0	-9.2	-4.5	9.0	-6.9
Cc1ccc2oc(/N=C(\N)NC(=O)C(C)(C)C)nc2c1	-4.6	/	/	-9.8	86.4*	/
CCCCCCCOC(=O)C[N+](C)(C)CCOC1CC2CCC1(C)C2(C)C (stereo unspecified)	2.1	100.3*	1.2	6.5	92.6*	-33.2
CCOc1ccc2nc(NC(=O)C3CCN(S(=O)(=O)c4cnc[nH]4)CC3)sc2c1	0.2	2.3	7.5	6.6	-26.1	30.3*
CC(C(=O)NC1CCCc2ccccc21)N1CCN(Cc2ccc3c(c2)OCO3)CC1 (stereo unspecified)	-2.2	86.2*	-20.9	-2.0	3.1	4.5
c1ccc(Cc2noc(CN3CCN(CCOc4ccccc4)CC3)n2)cc1	6.3	75.1*	0.8	19.1	31.9	2.2
CC(=O)c1sc(N/N=C2\CC3CCC2(C)C3(C)C)nc1C (stereo unspecified)	4.7	82.6*	0.0	15.6	17.3	4.1
CCOC(=O)C1CCCN(C(=O)c2cccc(NC(=O)C(CC)CC)c2)C1 (stereo unspecified)	-2.0	-2.1	3.9	5.4	-3.0	-2.7
SMILES	Wee1 stabilizer	L major viab	PKD1 inh	Rad51 HR inh	CHOP inh	Arbovirus anti
Cc1cc(C(=O)CSc2nc(N)cc(=O)[nH]2)c(C)n1-c1ccc(OC(F)F)cc1	1.6	98.0*	-4.4	-10.6	61.4	3.8
Oc1ccc(Cc2ccc(Cl)cc2)c(O)c1	1.4	/	/	6.3	16.3	/
CCNC(=O)N1CCCC(C(=O)c2ccc(OC)c(OC)c2)C1 (stereo unspecified)	3.2	-5.0	4.3	2.5	9.1	-1.2
Cc1ccc(NC(=O)Cn2nnc(C(=O)NCc3ccccc3)c2N)cc1C	-4.9	-5.6	0.4	-14.8	23.4	-3.7
CC1(C)CC(=O)C2=C(C1)OC(N)=C(C#N)C2c1ccoc1 (stereo unspecified)	-0.9	0.1	3.5	/	15.7	0.0
CC(c1ccccc1)N(CCC(c1ccccc1)C1CCOC(C)(C)C1)C(=O)c1ccco1 (stereo unspecified)	-5.2	38.7	8.3	-3.5	79.8*	-24.8
C=CCc1cc(C)ccc1OCCOCCC(C(=O)OCC)C(=O)OCC	1.1	-3.1	3.1	/	35.6	-5.3
O=[N+]([O-])c1ccc(Sc2nnnn2-c2ccccc2)c(Cl)c1	-0.3	89.8*	1.3	-2.1	-19.8	-8.1
O=C(CCc1ccc(O)c(O)c1)NNC(=S)Nc1ccc(Br)cc1Cl	-1.6	-5.5	5.5	-4.2	-25.2	-10.2
CN1\C(=C/C=C/C=C/C=[N+](C)C)C(C)(C)c2ccccc21	-0.2	97.5*	-7.5	-17.0	54.9	-8.3
CC(=O)Nc1ccc(C(=O)NCC(=O)OCc2c(F)cccc2Cl)cc1	-0.6	0.8	1.5	18.1	-4.4	-1.9
CCn1c(C)nc2cc(C(=O)NNC(=S)NC(=O)c3ccc(OC)cc3)ccc21	1.6	94.3*	9.2	1.0	28.0	2.0
c1ccc(-c2ncc(CN3CCN(c4ccccn4)CC3)[nH]2)cc1	-1.2	/	/	26.3	2.9	/
Cc1ccc(S(=O)(=O)c2c(N)n(Cc3ccco3)c3nc4ccccc4nc23)cc1	3.4	74.1*	-16.0	-133.4	74.4*	-2.1
O=C(NCc1ccco1)c1ccc(COc2ccccc2Cl)cc1	13.1*	1.2	-4.6	/	25.1	-7.5
CCOc1cc(C=O)cc(Cl)c1OCC(N)=O	6.0	6.7	1.5	6.4	-6.2	-0.2
O=C(CCC1CCCC1)N1CCN(C(=O)C2CC2)CC1	-1.4	-3.3	7.4	5.0	23.0	-7.2
COc1cc(C(C)=O)ccc1Oc1ncnc2c1cnn2-c1cccc(Cl)c1	0.2	52.0*	-10.0	2.6	50.2	3.4
C=CCn1c(CNC(=O)c2ccccc2F)nnc1SCc1nc2ccccc2c(=O)[nH]1	2.6	-5.4	-4.5	26.5	11.3	-0.3
Cc1sc2ncn(CC(=O)Nc3cccc(S(N)(=O)=O)c3)c(=O)c2c1-c1ccccc1	-3.7	/	/	/	9.4	/
Cc1cccc(S(=O)(=O)c2c(N)n(Cc3ccco3)c3nc4ccccc4nc23)c1	1.2	77.7*	6.0	-0.1	57.3	-28.4
CCc1nc(SCC(=O)Nc2c(C)nn(C)c2C)c2cnn(-c3ccccc3)c2n1	3.2	-2.0	-4.2	/	90.0*	-8.1
